Test results from ChEMBL document CHEMBL2062488, “Exploration of diverse hinge-binding scaffolds for selective Aurora kinase inhibitors” (Bioorg Med Chem Lett, 2012).

Experiments:
[1] = Clearance in mouse at 3 mg/kg, iv; format: ADME, organism-based; design: dose 3 mg/kg, route intravenous; conditions: in vivo
[2] = Volume of distribution in mouse at 3 mg/kg, iv; format: ADME, organism-based; design: dose 3 mg/kg, route intravenous; conditions: in vivo
[3] = Oral bioavailability in mouse at 10 mg/kg; format: ADME, organism-based; conditions: in vivo
[4] = target: T1, Aurora kinase A (Homo sapiens, UniProt O14965); test: Inhibition of Aurora A kinase by HTRF analysis in presence of 1 mM ATP
T1 sequence (O14965 whole entry): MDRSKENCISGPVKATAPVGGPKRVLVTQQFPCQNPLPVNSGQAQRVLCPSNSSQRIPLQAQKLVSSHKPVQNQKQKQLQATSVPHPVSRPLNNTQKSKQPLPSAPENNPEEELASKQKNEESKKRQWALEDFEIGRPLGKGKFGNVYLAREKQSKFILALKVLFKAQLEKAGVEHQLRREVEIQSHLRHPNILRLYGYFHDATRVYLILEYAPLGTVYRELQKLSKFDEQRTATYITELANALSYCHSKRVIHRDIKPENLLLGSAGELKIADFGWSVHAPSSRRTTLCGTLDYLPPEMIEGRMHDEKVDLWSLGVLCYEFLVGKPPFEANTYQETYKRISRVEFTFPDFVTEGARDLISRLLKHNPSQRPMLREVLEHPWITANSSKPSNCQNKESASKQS

[5] = test system: Mus musculus; test: Inhibition of histone 3 phosphorylation in leukemia xenografted mouse model at 50 mg/kg, ip measured after 4 hrs; format: functional; conditions: route intraperitoneal
Summary of the method: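 Leukemia-engrafted mouse model dosed 50 mpk IP. Histone H3 phosphorylation was measured 4 h after the dose as percent inhibition.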

[6] = test system: NCI-H1299; test: Cell cycle arrest in human NCI-H1299 assessed as induction of polyploidy after 48 hrs by Hoechst staining-based fluorescence microscopic analysis; format: functional; conditions: NCI-H1299, 48 h
Summary of the method: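 NCI-H1299 cells seeded at 4 K/well and left overnight to adhere. Compounds at varying concentrations added in duplicate wells, RPMI 1640 with 10% fetal calf serum, 37 °C for 48 h. Cells fixed in 3% formalin for 1 h, Hoechst-stained and imaged by high-content fluorescence microscopy (360/460 nm) for nuclear area. Polyploid (≥4N) cells had nuclear area >750. EC15 is the concentration giving 15% polyploid cells, from least-squares fit of log dose-response.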

[7] = test system: Mus musculus; test: AUC in mouse at 10 mg/kg, po; format: ADME, organism-based, Plasma; design: dose 10 mg/kg, route oral; conditions: in vivo
Summary of the method: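 Pyrrolotriazines were given by oral cassette dosing at 10 mpk, with several compounds in one cassette. Oral exposure is reported as AUC.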

[8] = organism: Homo sapiens; test: Selectivity ratio of IC50 for Aurora A kinase to IC50 for Aurora B kinase
[9] = Distribution half life in mouse at 3 mg/kg, iv; format: ADME, organism-based; design: dose 3 mg/kg, route intravenous; conditions: in vivo, read-out: alphat1/2 (converted)
[10] = target: T2, Aurora kinase B (Homo sapiens, UniProt Q96GD4); test: Inhibition of Aurora B kinase by HTRF analysis in presence of 1 mM ATP
[11] = target: Activin receptor type-1-like (Homo sapiens, UniProt P37023); test: Inhibition of Alk1 in presence of 10 uM ATP
[12] = target: T1, Aurora kinase A; test: Inhibition of Aurora A kinase in presence of 10 uM ATP
[13] = target: T3, Serine/threonine-protein kinase PLK4 (Homo sapiens, UniProt O00444); test: Inhibition of Plk4 in presence of 10 uM ATP
T3 sequence (O00444 whole entry): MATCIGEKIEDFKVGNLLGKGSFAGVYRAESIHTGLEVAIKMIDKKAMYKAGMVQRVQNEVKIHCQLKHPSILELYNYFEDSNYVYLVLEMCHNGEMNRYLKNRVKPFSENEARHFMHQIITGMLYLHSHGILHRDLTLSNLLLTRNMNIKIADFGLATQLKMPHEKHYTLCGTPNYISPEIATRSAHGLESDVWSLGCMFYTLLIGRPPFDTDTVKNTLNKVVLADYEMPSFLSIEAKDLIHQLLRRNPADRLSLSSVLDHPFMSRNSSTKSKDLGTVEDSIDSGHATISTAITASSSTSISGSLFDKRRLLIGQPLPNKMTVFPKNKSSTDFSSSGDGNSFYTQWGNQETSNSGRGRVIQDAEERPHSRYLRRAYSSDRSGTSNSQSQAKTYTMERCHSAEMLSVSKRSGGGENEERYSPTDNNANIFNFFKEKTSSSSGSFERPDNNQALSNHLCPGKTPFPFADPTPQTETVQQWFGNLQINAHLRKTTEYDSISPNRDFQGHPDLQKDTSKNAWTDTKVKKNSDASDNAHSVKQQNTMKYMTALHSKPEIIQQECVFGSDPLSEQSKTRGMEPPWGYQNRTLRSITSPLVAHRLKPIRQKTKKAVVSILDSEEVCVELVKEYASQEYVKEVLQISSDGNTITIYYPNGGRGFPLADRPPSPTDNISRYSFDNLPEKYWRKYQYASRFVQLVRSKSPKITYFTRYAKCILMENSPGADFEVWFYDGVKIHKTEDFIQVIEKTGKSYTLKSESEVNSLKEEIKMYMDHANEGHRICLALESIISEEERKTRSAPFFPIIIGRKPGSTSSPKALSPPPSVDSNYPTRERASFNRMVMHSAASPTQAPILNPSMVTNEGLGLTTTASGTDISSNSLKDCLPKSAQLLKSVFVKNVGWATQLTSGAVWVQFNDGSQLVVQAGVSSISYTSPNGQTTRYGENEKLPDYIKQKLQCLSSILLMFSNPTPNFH

[14] = target: T4, Calcium/calmodulin-dependent protein kinase type IV (Homo sapiens, UniProt Q16566); test: Inhibition of Camk4 in presence of 10 uM ATP
T4 sequence (Q16566 whole entry): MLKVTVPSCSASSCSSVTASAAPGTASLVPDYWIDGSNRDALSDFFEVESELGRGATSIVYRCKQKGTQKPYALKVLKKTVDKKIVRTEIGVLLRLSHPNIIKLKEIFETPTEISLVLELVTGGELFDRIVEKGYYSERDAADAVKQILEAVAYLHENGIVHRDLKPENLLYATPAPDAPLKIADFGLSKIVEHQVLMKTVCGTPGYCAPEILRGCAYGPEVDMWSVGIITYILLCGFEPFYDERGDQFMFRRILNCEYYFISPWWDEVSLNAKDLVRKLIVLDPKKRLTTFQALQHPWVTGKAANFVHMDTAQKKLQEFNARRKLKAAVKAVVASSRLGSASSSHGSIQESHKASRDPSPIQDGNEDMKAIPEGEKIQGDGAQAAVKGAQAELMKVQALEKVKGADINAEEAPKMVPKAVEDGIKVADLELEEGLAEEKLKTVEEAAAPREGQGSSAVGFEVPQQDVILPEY

[15] = target: T2, Aurora kinase B; test: Inhibition of Aurora B kinase in presence of 10 uM ATP

T2 sequence (Q96GD4 whole entry): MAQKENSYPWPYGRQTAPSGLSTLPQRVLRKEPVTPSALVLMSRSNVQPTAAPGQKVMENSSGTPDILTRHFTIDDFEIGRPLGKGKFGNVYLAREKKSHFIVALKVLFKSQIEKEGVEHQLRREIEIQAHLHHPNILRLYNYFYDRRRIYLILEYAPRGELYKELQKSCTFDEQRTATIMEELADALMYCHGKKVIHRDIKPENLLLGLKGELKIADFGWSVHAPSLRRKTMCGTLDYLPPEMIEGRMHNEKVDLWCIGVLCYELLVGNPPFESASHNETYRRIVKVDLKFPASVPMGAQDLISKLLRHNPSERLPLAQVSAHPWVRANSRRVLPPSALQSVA
Activin receptor type-1-like, sequence (P37023 whole entry): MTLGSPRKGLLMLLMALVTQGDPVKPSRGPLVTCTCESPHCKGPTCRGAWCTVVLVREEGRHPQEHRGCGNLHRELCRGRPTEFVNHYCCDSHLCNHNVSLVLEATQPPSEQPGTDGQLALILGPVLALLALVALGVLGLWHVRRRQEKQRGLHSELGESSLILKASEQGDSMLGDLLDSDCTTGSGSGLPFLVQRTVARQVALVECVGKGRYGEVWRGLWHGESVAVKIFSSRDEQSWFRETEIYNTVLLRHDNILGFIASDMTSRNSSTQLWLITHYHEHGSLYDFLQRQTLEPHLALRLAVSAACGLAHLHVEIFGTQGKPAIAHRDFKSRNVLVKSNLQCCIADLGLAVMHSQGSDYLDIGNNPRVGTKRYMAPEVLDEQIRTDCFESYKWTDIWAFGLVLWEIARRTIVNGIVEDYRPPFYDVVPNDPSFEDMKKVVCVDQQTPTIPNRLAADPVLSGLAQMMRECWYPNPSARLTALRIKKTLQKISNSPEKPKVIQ

Structure (SMILES) | IC50 [4] | EC15 [6] | Ratio IC50 [8] | IC50 [10] | further results
Nc1noc2cccc(C(=O)Nc3cccc(CNC(=O)Nc4ccc(F)c(F)c4)c3)c12 | 4780 nM | 15 nM | 696 | 7 nM | clearance [1]: 6.5 mL/min/kg; Vd [2]: 0.96 L/kg; bioavailability [3]: 31%; inhibition in vivo at 50 mg/kg [5]: 87%; AUC [7]: 8 uM.hr/ml; half-life [9]: 1.7 h
Cc1ccc(NC(=O)NCc2cccc(NC(=O)c3ccn4ncnc(N)c34)c2)cc1 | – | 1 nM | – | – | –
Nc1nsc2cccc(C(=O)Nc3cccc(CNC(=O)Nc4cccc(F)c4)c3)c12 | – | 18 nM | – | – | –
Nc1ncnn2ccc(C(=O)Nc3cccc(CNC(=O)Nc4cccc(Cl)c4)c3)c12 | – | 2 nM | – | – | –
Nc1noc2cccc(C(=O)Nc3cccc(CNC(=O)Cc4cccc(F)c4)c3)c12 | > 12500 nM | – | – | > 12500 nM | –
Nc1nsc2cccc(C(=O)Nc3cccc(CNC(=O)Nc4ccc(C(F)(F)F)cc4)c3)c12 | – | 18 nM | – | – | –
Nc1noc2cccc(C(=O)Nc3cccc(CNC(=O)Nc4cccc(F)c4)c3)c12 | 3180 nM | 3 nM | 54 | 59 nM | clearance [1]: 8.83 mL/min/kg; Vd [2]: 0.54 L/kg; bioavailability [3]: 28%; AUC [7]: 5 uM.hr/ml; half-life [9]: 0.7 h
Nc1noc2cccc(C(=O)Nc3cccc(CNC(=O)Nc4ccccc4F)c3)c12 | > 12500 nM | 124 nM | > 227 | 55 nM | –
Nc1ncnn2ccc(C(=O)Nc3ccc(NC(=O)Nc4ccc(F)cc4)cc3)c12 | 88 nM | 16 nM | 2.4 | 36 nM | –
Nc1ncnn2ccc(C(=O)Nc3ccc(NC(=O)NC4CCCC4)cc3)c12 | – | 15 nM | – | – | –
Nc1nsc2cccc(C(=O)Nc3cccc(CNC(=O)Nc4ccc(F)c(F)c4)c3)c12 | 12500 nM | 21 nM | 347 | 36 nM | –
Nc1n[nH]c2cccc(C(=O)Nc3cccc(CNC(=O)Nc4cccc(F)c4)c3)c12 | – | 111 nM | – | – | –
Nc1noc2cccc(C(=O)Nc3ccc(NC(=O)Nc4ccc(Cl)cc4)cc3)c12 | > 12500 nM | – | > 89 | 140 nM | –
Nc1ncnn2ccc(C(=O)Nc3ccc(NC(=O)Nc4cccc(F)c4)cc3)c12 | – | 3 nM | – | 9 nM | IC50 [11]: > 10000 nM; IC50 [12]: < 3 nM; IC50 [13]: < 3 nM; IC50 [14]: > 10000 nM; IC50 [15]: < 3 nM
Nc1noc2cccc(C(=O)Nc3cccc(CNC(=O)Nc4ccc(Cl)cc4)c3)c12 | – | 12 nM | – | – | –
Nc1noc2cccc(C(=O)Nc3cccc(CNC(=O)Nc4ccccc4)c3)c12 | 3790 nM | 47 nM | 210 | 18 nM | –
Cn1nc(N)c2c(C(=O)Nc3cccc(CNC(=O)Nc4ccc(C(F)(F)F)cc4)c3)cccc21 | 12500 nM | – | 73 | 172 nM | –
Nc1n[nH]c2cccc(C(=O)Nc3cccc(CNC(=O)Nc4ccc(F)c(F)c4)c3)c12 | – | 143 nM | – | – | –
Nc1ncnn2ccc(C(=O)Nc3cccc(CNC(=O)Nc4ccc(C(F)(F)F)cc4)c3)c12 | – | 6 nM | – | – | –
Cc1cccc(NC(=O)Nc2ccc(NC(=O)c3ccn4ncnc(N)c34)cc2)c1 | – | 9 nM | – | – | –
Nc1noc2cccc(C(=O)Nc3cccc(CC(=O)Nc4cccc(F)c4)c3)c12 | > 12500 nM | – | – | 450 nM | –
Nc1noc2cccc(C(=O)Nc3cccc(CNC(=O)Nc4ccc(C(F)(F)F)cc4)c3)c12 | – | 13 nM | – | – | clearance [1]: 2.17 mL/min/kg; Vd [2]: 0.23 L/kg; bioavailability [3]: 77%; AUC [7]: 61 uM.hr/ml; half-life [9]: 1.3 h
Nc1noc2cccc(C(=O)Nc3ccc(NC(=O)Nc4ccc(F)cc4)cc3)c12 | > 12500 nM | – | > 26 | 480 nM | –
Nc1ncnn2ccc(C(=O)Nc3cccc(CNC(=O)Nc4ccc(Cl)cc4)c3)c12 | – | 1 nM | – | – | –
Nc1noc2cccc(C(=O)Nc3cccc(CNC(=O)Nc4ccc(F)cc4)c3)c12 | – | 30 nM | – | – | –
Nc1ncnn2ccc(C(=O)Nc3cccc(CNC(=O)Nc4cccc(F)c4)c3)c12 | – | 2 nM | – | – | –
Nc1ncnn2ccc(C(=O)Nc3ccc(NC(=O)Nc4ccsc4)cc3)c12 | – | 6 nM | – | – | –
Cc1ccc(NC(=O)NCc2cccc(NC(=O)c3cccc4onc(N)c34)c2)cc1 | – | 1 nM | – | – | –
